Drawing on ChEMBL document CHEMBL2434961, “Development of 3-phenyl-4,5,6,7-tetrahydro-1H-pyrazolo[4,3-c]pyridine derivatives as novel Mycobacterium tuberculosis pantothenate synthetase inhibitors” (Eur J Med Chem, 2013), this text covers inhibition, MIC and cytotoxicity for 35 molecules.

Converted amounts (≈) assume the structure as drawn. Some results are limits rather than exact numbers.

Data set [1] addresses T1, Pantothenate synthetase (Mycobacterium tuberculosis) (UniProt P9WIL5).
T1 sequence (whole entry): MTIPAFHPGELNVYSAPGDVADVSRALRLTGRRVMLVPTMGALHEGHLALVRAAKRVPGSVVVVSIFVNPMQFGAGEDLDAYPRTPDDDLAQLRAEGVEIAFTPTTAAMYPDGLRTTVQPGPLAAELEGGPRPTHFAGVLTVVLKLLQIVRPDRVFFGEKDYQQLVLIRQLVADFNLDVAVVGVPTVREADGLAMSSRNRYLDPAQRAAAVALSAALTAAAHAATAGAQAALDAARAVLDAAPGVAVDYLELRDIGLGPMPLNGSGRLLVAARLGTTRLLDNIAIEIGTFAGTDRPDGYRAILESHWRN
Kind of data set: Inhibition of Mycobacterium tuberculosis pantothenate synthetase cloned in Escherichia coli BL21 (DE3) using ATP, beta-alanine, pantoic acid as substrate assessed as NAD+ production at 100 uM measured every 12 secs for 120 secs by spectrophotometric analysis relative to control. The method in brief:
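Coupled assay linking AMP from β-alanine plus pantoate condensation to NADH oxidation via myokinase, pyruvate kinase and lactate dehydrogenase. Mix held NADH, pantoic acid, β-alanine, ATP, phosphoenolpyruvate and MgCl₂ in buffer; compound (100 µM) added; reaction started with PS. A340 read every 12 s for 120 s. % inhibition = 100 × (1 − (compound rate − background)/(full rate − background)).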

The subject of data set [2] is Mycobacterium tuberculosis. The data set can be described thus: Antibacterial activity against Mycobacterium tuberculosis H37Rv ATCC 27294 assessed as growth inhibition after 28 days by agar dilution method. Particulars: H37Rv ATCC 27294, 672 h. The format is functional. In a few lines: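 Two-fold serial dilutions incorporated into Middlebrook 7H11 agar with OADC, final 50 to 0.78 µg/mL. Inoculum of 1 mg/mL (wet weight) in 0.05% Tween 80 saline, diluted 10⁻² to ~10⁷ cfu/mL. 5 µL spotted per tube, incubated at 37 °C for 28 days. MIC is the lowest concentration giving complete growth inhibition.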

Data set [3] in a line: Cytotoxicity against mouse RAW264.7 cells assessed as inhibition of cell viability at 50 uM after 72 hrs by MTT assay relative to control. The format is cell-based. The settings on record: read-out: INH. In a few lines: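 RAW 264.7 mouse macrophage cells exposed to compound at 50 µM for 72 h. Viability assessed by cellular conversion of MTT to formazan.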
A general note: Tetrazolium assays rely on reduction of a dye to a coloured formazan, in cell work by metabolically active cells.

A word on the inhibition: it is the relative decrease from the control value, in per cent. Broadly, the MIC is the lowest concentration that inhibits growth of the organism. As to `O=C(NCc1ccccc1)N1CCc2c(c(-c3ccccc3)nn2C(=O)C2CCCCC2)C1`, the inhibition in data set [1] came to 49.1%. Also, in data set [2], the minimal inhibitory concentration (MIC) stood at 54.5 µM (≈ 24.1 µg/mL). In data set [3], the cytotoxicity at 72 h, 50 µM was 35.7%.
In the same order, the values of `O=C(Nc1ccc([N+](=O)[O-])cc1)N1CCc2c(c(-c3ccccc3)nn2C(=O)C2CCCCC2)C1` are 50.8%, 52.8 µM (≈ 25 µg/mL) and 14.9%.
Regarding `O=C(c1ccccc1)n1nc(-c2ccccc2)c2c1CCN(C(=S)Nc1ccc(Cl)cc1)C2`, the inhibition in data set [1] amounted to 37.7%. For the same molecule, in data set [2], the minimum inhibitory concentration (MIC) was 106 µM (≈ 50 µg/mL). In data set [3], the cytotoxicity at 72 h, 50 µM came to 0%.
In the same order, the values of `O=C(C1CCCCC1)n1nc(-c2ccccc2)c2c1CCN(S(=O)(=O)c1cccs1)C2` are 52%, 54.9 µM (≈ 25 µg/mL) and 8.1%.
In the same order, the values of `O=C(NCc1ccccc1)N1CCc2c(c(-c3ccccc3)nn2C(=O)c2ccccc2)C1` are 46.2%, 114 µM (≈ 49.8 µg/mL) and 0.7%.
In the same order, the values of `CC(=O)c1ccc(NC(=O)N2CCc3c(c(-c4ccccc4)nn3C(=O)C3CCCCC3)C2)cc1` are 51.4%, 108 µM (≈ 50.9 µg/mL) and 22.5%.
As for `O=C(C1CCCCC1)n1nc(-c2ccccc2)c2c1CCN(C(=S)Nc1ccc([N+](=O)[O-])cc1)C2`, in data set [1], the inhibition was 47.3%. Also, the minimum inhibitory concentration (MIC) in data set [2] amounted to 53.5 µM (≈ 26.2 µg/mL). The cytotoxicity at 72 h, 50 µM in data set [3] is 0%.
In the same order, the values of `Cc1ccc(S(=O)(=O)N2CCc3c(c(-c4ccccc4)nn3C(=O)c3ccccc3)C2)cc1` are 9%, 109 µM (≈ 50 µg/mL) and 0%.
In the same order, the values of `O=C(c1ccccc1)n1nc(-c2ccccc2)c2c1CCN(C(=S)NCc1ccccc1)C2` are 52.1%, 110 µM (≈ 50 µg/mL) and 0%.
In the same order, the values of `CC(C)NC(=O)N1CCc2c(c(-c3ccccc3)nn2C(=O)c2ccccc2)C1` are 40.9%, 129 µM (≈ 50 µg/mL) and 10.6%.
For `Cc1ccc(NC(=O)N2CCc3c(c(-c4ccccc4)nn3C(=O)c3ccccc3)C2)cc1`, the inhibition in data set [1] came to 49.4%. Further, the minimum inhibitory concentration (MIC) in data set [2] stood at 114 µM (≈ 49.8 µg/mL). In addition, in data set [3], the cytotoxicity at 72 h, 50 µM is 57.1%.
In the same order, the values of `Cc1ccc(S(=O)(=O)N2CCc3c(c(-c4ccccc4)nn3C(=O)C3CCCCC3)C2)cc1` are 41.6%, 53.9 µM (≈ 25 µg/mL) and 0%.
In the same order, the values of `CC(=O)c1ccc(NC(=O)N2CCc3c(c(-c4ccccc4)nn3C(=O)c3ccccc3)C2)cc1` are 43.7%, more than 108 µM and 12.8%.
Take `O=C(C1CCCCC1)n1nc(-c2ccccc2)c2c1CCN(C(=S)NCc1ccccc1)C2`: the inhibition in data set [1] came out at 51.4%. In addition, in data set [2], the minimum inhibitory concentration (MIC) was 108 µM (≈ 49.5 µg/mL). In data set [3], the cytotoxicity at 72 h, 50 µM stood at 20.6%.
Turning to `O=C(Nc1ccc(Cl)cc1)N1CCc2c(c(-c3ccccc3)nn2C(=O)C2CCCCC2)C1`, the inhibition in data set [1] was 54.7%. Also, the minimal inhibitory concentration (MIC) in data set [2] stood at 108 µM (≈ 50 µg/mL). Further, the cytotoxicity at 72 h, 50 µM in data set [3] amounted to 4%.
On to `CC(=O)c1ccc(S(=O)(=O)N2CCc3c(c(-c4ccccc4)nn3C(=O)C3CCCCC3)C2)cc1`, for which the inhibition in data set [1] came out at 39.2%. Moreover, the MIC in data set [2] is 50.8 µM (≈ 25 µg/mL). Also, in data set [3], the cytotoxicity at 72 h, 50 µM stood at 11.5%.
In the same order, the values of `O=C(C1CCCCC1)n1nc(-c2ccccc2)c2c1CCN(S(=O)(=O)c1ccc(F)cc1)C2` are 46.8%, 53.5 µM (≈ 25 µg/mL) and 1.4%.
On to `O=C(Nc1cccc2ccccc12)N1CCc2c(c(-c3ccccc3)nn2C(=O)C2CCCCC2)C1`, for which the inhibition in data set [1] was 50.9%. In data set [2], the MIC was 52.2 µM (≈ 25 µg/mL). The cytotoxicity at 72 h, 50 µM in data set [3] came to 4.1%.
`COc1ccc(NC(=O)N2CCc3c(c(-c4ccccc4)nn3C(=O)C3CCCCC3)C2)cc1`: the inhibition in data set [1] is 38.7%. In addition, the MIC in data set [2] came out at 109 µM (≈ 50 µg/mL). Further, the cytotoxicity at 72 h, 50 µM in data set [3] came out at 52.5%.
As to `CC[C@@H](CO)NCCN[C@@H](CC)CO` [ETHAMBUTOL], the inhibition in data set [1] is 0%. Besides, the MIC in data set [2] stood at 15.3 µM (≈ 3.12 µg/mL).
Take `O=C(C1CCCCC1)n1nc(-c2ccccc2)c2c1CCN(C(=S)Nc1ccc(F)cc1)C2`: in data set [1], the inhibition turned out to be 49.2%. Moreover, in data set [2], the minimum inhibitory concentration (MIC) was 105 µM (≈ 48.7 µg/mL). In data set [3], the cytotoxicity at 72 h, 50 µM was found to be 58.4%.
Regarding `O=C(Nc1ccc(Cl)cc1)N1CCc2c(c(-c3ccccc3)nn2C(=O)c2ccccc2)C1`, the inhibition in data set [1] came to 40.2%. For the same molecule, the MIC in data set [2] stood at 109 µM (≈ 50 µg/mL). Besides, the cytotoxicity at 72 h, 50 µM in data set [3] worked out at 4.9%.
In the same order, the values of `O=C(c1ccccc1)n1nc(-c2ccccc2)c2c1CCN(S(=O)(=O)c1cccs1)C2` are 48.7%, 55.6 µM (≈ 25 µg/mL) and 6.8%.
As to `CCOc1ccc(NC(=O)N2CCc3c(c(-c4ccccc4)nn3C(=O)C3CCCCC3)C2)cc1`, the inhibition in data set [1] amounted to 48.5%. The minimum inhibitory concentration (MIC) in data set [2] came to 106 µM (≈ 50 µg/mL). Besides, in data set [3], the cytotoxicity at 72 h, 50 µM came to 4.9%.
Turning to `C=CCNC(=S)N1CCc2c(c(-c3ccccc3)nn2C(=O)c2ccccc2)C1`, the inhibition in data set [1] was determined as 41.7%. Also, the minimal inhibitory concentration (MIC) in data set [2] is more than 124 µM. Further, the cytotoxicity at 72 h, 50 µM in data set [3] came out at 6%.
With `O=C(c1ccccc1)n1nc(-c2ccccc2)c2c1CCN(S(=O)(=O)c1ccc([N+](=O)[O-])cc1)C2`, in data set [1], the inhibition stood at 39.7%. For the same molecule, in data set [2], the MIC is 25.6 µM (≈ 12.5 µg/mL). Further, in data set [3], the cytotoxicity at 72 h, 50 µM came out at 18.6%.
For `COc1ccc(NC(=S)N2CCc3c(c(-c4ccccc4)nn3C(=O)C3CCCCC3)C2)cc1`, in data set [1], the inhibition worked out at 50.6%. In addition, the MIC in data set [2] is 102 µM (≈ 48.3 µg/mL). In addition, the cytotoxicity at 72 h, 50 µM in data set [3] amounted to 9.5%.
For `O=C(c1ccccc1)n1nc(-c2ccccc2)c2c1CCN(C(=S)Nc1ccc(F)cc1)C2`, in data set [1], the inhibition was 43.5%. Besides, the MIC in data set [2] turned out to be 110 µM (≈ 50 µg/mL). The cytotoxicity at 72 h, 50 µM in data set [3] was found to be 0.5%.
For `NNC(=O)c1ccncc1` [ISONIAZID], the inhibition in data set [1] is 0%. Moreover, the MIC in data set [2] was 0.72 µM (≈ 0.0987 µg/mL).
For the molecule `Cc1ccc(NC(=S)N2CCc3c(c(-c4ccccc4)nn3C(=O)c3ccccc3)C2)cc1`, the inhibition in data set [1] was determined as 23.9%. Besides, the MIC in data set [2] is more than 110 µM. Further, in data set [3], the cytotoxicity at 72 h, 50 µM came to 0%.
For `O=C(C1CCCCC1)n1nc(-c2ccccc2)c2c1CCN(C(=S)Nc1ccc(Cl)cc1)C2`, in data set [1], the inhibition was 56.3%. Further, the MIC in data set [2] was determined as 109 µM (≈ 52.2 µg/mL). Further, in data set [3], the cytotoxicity at 72 h, 50 µM amounted to 51.1%.
As for `Cc1ccc(NC(=S)N2CCc3c(c(-c4ccccc4)nn3C(=O)C3CCCCC3)C2)cc1`, in data set [1], the inhibition worked out at 50.5%. In addition, in data set [2], the MIC stood at 51.1 µM (≈ 23.4 µg/mL). In addition, in data set [3], the cytotoxicity at 72 h, 50 µM is 27.8%.
For `O=C(C1CCCCC1)n1nc(-c2ccccc2)c2c1CCN(S(=O)(=O)c1ccc([N+](=O)[O-])cc1)C2`, in data set [1], the inhibition was found to be 50.2%. In addition, in data set [2], the minimum inhibitory concentration (MIC) is 50.5 µM (≈ 25 µg/mL). For the same molecule, the cytotoxicity at 72 h, 50 µM in data set [3] is 8.3%.
For the molecule `COc1ccc(NC(=S)N2CCc3c(c(-c4ccccc4)nn3C(=O)c3ccccc3)C2)cc1`, the inhibition in data set [1] came to 10.2%. Further, the MIC in data set [2] was determined as 107 µM (≈ 50 µg/mL). Moreover, the cytotoxicity at 72 h, 50 µM in data set [3] was 0%.
In the same order, the values of `O=C(Nc1ccc(Br)cc1)N1CCc2c(c(-c3ccccc3)nn2C(=O)C2CCCCC2)C1` are 50.5%, 98.5 µM (≈ 50 µg/mL) and 0%.
